Screening data: PubChem, The Scripps Research Institute Molecular Screening Center
Sampled rows, rich in hits. Any-hit rate of the full collection: about 2.5%.
SIAE inh: human SIAE inhibitors, primary screen, biochemical, fluorescence polarization, FP-Rh probe, 1536-well HTS; Sialate O-acetylesterase (Homo sapiens), Q9HAT2; SIAE FP-Rh probe binding; inhibition, % at 9.66 µM; 0.69% of 370,000 active;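 active = inhibition above a cutoff: mean of compounds within the control limits plus 3 SD of those, cut at about 17% in these data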;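 also: 0% = plate median of compound wells and 100% = probe without SIAE protein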
Target sequence (Q9HAT2 whole entry, looked up): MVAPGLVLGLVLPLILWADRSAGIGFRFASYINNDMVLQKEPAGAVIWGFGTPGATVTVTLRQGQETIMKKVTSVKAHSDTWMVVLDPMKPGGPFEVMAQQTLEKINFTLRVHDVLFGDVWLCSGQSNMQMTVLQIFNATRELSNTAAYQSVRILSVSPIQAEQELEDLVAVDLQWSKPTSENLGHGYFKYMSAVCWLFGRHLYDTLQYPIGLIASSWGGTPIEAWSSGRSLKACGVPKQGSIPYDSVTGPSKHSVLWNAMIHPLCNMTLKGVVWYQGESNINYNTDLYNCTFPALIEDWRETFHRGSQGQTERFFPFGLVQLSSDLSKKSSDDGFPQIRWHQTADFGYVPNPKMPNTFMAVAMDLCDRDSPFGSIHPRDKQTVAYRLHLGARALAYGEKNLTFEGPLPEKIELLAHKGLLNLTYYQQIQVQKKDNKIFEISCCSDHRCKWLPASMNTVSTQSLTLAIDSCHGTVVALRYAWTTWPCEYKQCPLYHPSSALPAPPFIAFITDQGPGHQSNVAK
HTRA1 inhibitor: HTRA1 serine protease inhibitors, primary screen, biochemical, fluorescence polarization, HTS | Q92743 | recombinant HTRA1, FP-rhodamine activity-based probe | inhibition, % at 5.96 µM | 0.5% of 340,000 active | AID 504803, 2011; in the data active = inhibition above about 36%;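 also: 0% = enzyme with DMSO and 100% = wells lacking enzyme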
TCR CD3 inh: inhibitors of human TCR-CD3 interaction, primary screen, biochemical, fluorescence, TAMRA-labeled TCR probe; 0.37% of 360,000 active; T-cell receptor (TCR); inhibition, % at 9.4 µM; in the data active = inhibition above about 19%;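 also: recombinant mutant TCR 2C K166C tagged with TAMRA read by polarization; 0% = receptor in buffer alone and 100% = receptor with positive control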
rCAG binder: binders of r(CAG) RNA repeats, primary screen, biochemical, fluorescence; r(CAG) RNA repeat, TO-PRO-1 dye displacement fluorescence; inhibition, % at 3 µM; 1.3% of 370,000 active;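 active = inhibition above the plate cutoff, the mean of all test compounds on that plate plus 3 SD, cut at about 35% in these data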;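 also: 0% = DMSO alone and 100% = 100 µM mitoxantrone as full dye displacement; higher means more dye released from RNA so lower well fluorescence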
ABHD4 inh: ABHD4 inhibitors, primary screen, biochemical, fluorescence polarization, mouse. 0.54% of 370,000 active. inhibition, % at 8.92 µM. (Lyso)-N-acylphosphatidylethanolamine lipase (Mus musculus), Q8VD66. purified mABHD4, FP-Rh probe fluorescence polarization. AID 720543, 2013;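 active = inhibition exceeding the mean over every tested compound plus 3 SD, cut at about 30% in these data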;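 also: 0% = plate median of compound wells and 100% = S159A mutant with DMSO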
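assay system = mABHD4 protein | compound dosing = single nominal dose of 8.92 µM, 0.89% DMSO final | read-out basis = percent inhibition of probe binding, normalized to plate controls | schedule = Enzyme–compound pre-incubation 45 min, then probe 60 min, both 25 °C | detection = fluorescence polarization, excitation 525 nm, emission 598 nm, BODIPY TMR filters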
rCAG bind conf: small molecules binding CAG repeat RNA – biochemical, fluorescence, confirmation; shares compounds with rCAG binder; r(CAG) RNA repeat, TO-PRO-1 dye displacement fluorescence; inhibition, % at 3 µM; 70% of 4,300 active;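 active = inhibition above a per-plate cutoff, the mean inhibition of sample wells plus 3 SD, cut at about 35% in these data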;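 also: loss of TO-PRO-1 fluorescence as compound displaces dye from 1x1 AA loop RNA; 0% = DMSO only wells and 100% = 100 µM mitoxantrone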
dCAG dye counter: displacement of TO-PRO-1 from CAG DNA duplex, counter-screen for rCAG RNA repeat binder project, biochemical, fluorescence, TO-PRO-1 dye, d(CAG) DNA oligo | shares compounds with rCAG binder | d(CAG) DNA oligo TO-PRO-1 dye displacement | inhibition, % at 3 µM | 94% of 4,300 active | AID 652068, 2013;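 active = inhibition above its plate's cutoff, the mean test-well inhibition plus 3 SD, cut at about 4.8% in these data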;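 also: 0% = DNA dye mix with DMSO and 100% = 100 µM mitoxantrone; hits displace the dye from DNA and so lower well fluorescence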
DNA CAG DR: inhibitors of DNA CAG/GTC TO-PRO-1 complex, dose response, counter-screen for rCAG RNA repeat binder project, biochemical, fluorescence, TO-PRO-1 dye | DNA CAG/GTC duplex TO-PRO-1 dye displacement fluorescence | shares compounds with rCAG binder | AID 686960, 2013 | 20% of 250 active | IC50, µM; in the data active = IC50 below about 10 µM
Numbers without * were called inactive; i = inactive; . = no result shown.

SMILES	SIAE inh	HTRA1 inhibitor	TCR CD3 inh	rCAG binder	ABHD4 inh	rCAG bind conf	dCAG dye counter	others
CCCCN(CCCC)c1ccc(C(=O)c2ccccc2C(=O)O)c(O)c1	6	-18	6	72*	15	57*	21*
CCOc1ccc(/C=C/c2[nH]c(=O)[nH]c(=O)c2[N+](=O)[O-])cc1	-3	-4	11	39*	-6	16	7.0*
CCN(CC)S(=O)(=O)c1ccc(C(=O)Nc2cc(C)cc(C)c2)cc1	-9	-16	-6	-3	-8	.	.
NC(c1csc(NC(=O)Nc2ccccc2Cl)n1)C1CCCCC1 (centres undefined)	-13	.	-3	23	-8	.	.
Cc1ccc(CNC(=O)c2ccc(S(=O)(=O)N3CCCCCC3)cc2)cc1	-1	1	-2	2	2	.	.
CCOC(=O)C1=C(C)N=c2s/c(=C3/C(=O)Nc4ccccc43)c(=O)n2C1c1ccc(C)cc1 (centres undefined)	-31	-11	8	43*	-13	53*	22*	DNA CAG DR=i
COc1ccccc1CNC(=O)COC(=O)c1ccco1	-18	4	2	3	-10	.	.
COc1cccc(C(=O)Oc2ccc(/C=N/Nc3ccc(C(=O)O)cc3)cc2OC)c1	9	5	2	70*	13	67*	25*
O=C(Nc1ccccc1Cc1ccccc1)c1ccccc1NS(=O)(=O)c1ccc(Cl)s1	-22	-87	1	91*	-93	91*	66*
CC1(C(=O)NS(=O)(=O)Cc2ccccc2C(F)(F)F)CCN1C(=O)C/C=C/c1ccccc1 (centres undefined)	-4	.	7	46*	-2	51*	10*	DNA CAG DR=>30
CCN(CC)Cc1c(O)ccc2c1O/C(=C\C=C\c1ccccc1)C2=O	-5	0	8	-39	3	.	.
O=C(NC1=N[C@@]2(C=C3CCCCC3n3c(=O)n(-c4ccccc4)c(=O)n32)CN1Cc1ccccc1)c1ccccc1 (some centres undefined)	2	.	.	42*	-4	38*	15*
Cc1c(O[C@@H]2O[C@H](CO)[C@@H](O)[C@H](O)[C@H]2O)ccc2c1oc(=O)c1ccccc12	0	3	-14	2	-5	.	.
Cc1nn(-c2ccccc2)c(Cl)c1/C=C(\CC(=O)O)c1nc2ccccc2s1	3	-8	-2	42*	-4	43*	13*
CCCCNC(=O)COC(=O)c1c2c(nc3ccccc13)/C(=C/c1cccs1)CC2	-4	-32	2	19	-14	.	.
O=C1CC(c2ccco2)CC(O)=C1C=Nc1cc(Cl)ccc1O (centres undefined)	7	21	9	37*	25	17	6.0*
O=C(CCN1C(=O)/C(=C\c2ccco2)SC1=S)Nc1ccc(C(=O)O)c(O)c1	-1	4	8	86*	-3	79*	37*
COc1ccc(Cl)cc1Nc1nc(-c2sc(NC(=O)c3ccco3)nc2C)cs1	-22	0	4	35*	16	34	17*
CCCOc1cccc(C2C(C(=O)c3ccc(C)o3)=C(O)C(=O)N2CCN2CCOCC2)c1 (centres undefined)	1	0	-4	6	11	.	.
Cc1[nH][nH]c(=O)c1C(c1c(C)[nH][nH]c1=O)c1cn(C)c2ccccc12	0	7	-3	3	2	.	.
CC(=O)Nc1cccc(C(=O)Nc2ccccc2C(=O)O)c1	-8	0	-2	6	3	.	.
Cc1cc(NS(=O)(=O)c2ccc(NC(=O)COc3ccc(Cl)cc3)cc2)no1	-7	-14	-1	19	-12	.	.
CCN(c1ccccc1)S(=O)(=O)c1ccc(C(=O)Nc2nnc(-c3ccco3)o2)cc1	-5	6	0	57*	-17	45*	15*
CC(C)S(=O)(=O)C1=NSC2=NC(=O)/C(=C\c3ccc(-c4ccccc4)o3)C(=N)N21	-28	-32	4	38*	-14	87*	66*
O=C(CN1C(=O)c2cccc3cccc1c23)Nc1ccc(S(=O)(=O)Nc2nccs2)cc1	-5	7	-1	67*	-8	47*	17*
SMILES	SIAE inh	HTRA1 inhibitor	TCR CD3 inh	rCAG binder	ABHD4 inh	rCAG bind conf	dCAG dye counter	others
Cc1cccc(Oc2coc3cc(O)ccc3c2=O)c1	-5	1	4	5	0	.	.
COc1ccc(CN2CCNC(=O)C2CC(=O)N(Cc2nccn2C)C(C)C)c(OC)c1 (centres undefined)	2	12	-3	-6	-5	.	.
CCOc1ccc2nc(S(=O)(=O)NC(=O)C3(C)CCN3C(=O)CCc3cccs3)sc2c1 (centres undefined)	-4	.	5	38*	3	37*	9.9*
CN1C(=O)CC(C(=O)O)SC1=Nc1ccc(F)cc1 (centres undefined)	-5	5	-5	-2	-1	.	.
CCCc1nc2sc3c(c2c(=O)n1NC(=O)CCC(=O)OC)CCCC3	0	1	-6	6	-4	.	.
Cc1nn(CCc2nn[nH]n2)c2nc(-c3ccccc3)cc(C(F)(F)F)c12	-5	-14	-4	44*	-2	25	3
Cc1ccc(NC(=O)c2cc(S(=O)(=O)N3CCCCC3)c[nH]2)cc1F	-32	-17	6	4	-1	.	.
CC(C)(C)c1ccc(CC(=O)N2CCC2(C)C(=O)NS(=O)(=O)c2cccc(F)c2)cc1 (centres undefined)	-1	.	1	39*	2	29	5.4*
O=C(O)c1ccc(N/N=C/c2ccc(-c3cc(Cl)ccc3Cl)o2)cc1	5	0	-6	45*	-8	51*	18*
CCC1CCCCN1C(=O)COc1cccc2c1CCN(C)C2=O (centres undefined)	-7	0	-1	0	2	.	.
